Data taken from ChEMBL document CHEMBL1121954, “Studies on the synthesis of chemotherapeutics. 12. Synthesis and antitumor activity of N-phthalidyl-5-fluorouracil derivatives” (1982).
Where “and” joins values, the source holds several entries; their conditions need not be identical. Identical values can stand only once.

Columns and labels:
Mus musculus [1] = assay: In vivo antitumor activity against P-388 Leukemia cell line in female BDF1 mice after oral administered dose of 25 mg/kg; format: functional
Method in brief: (§1)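 Female BDF1 mice, 17-23 g, five per group, inoculated intraperitoneally with 10^6 P-388 cells. Oral dosing once daily for 9 days, beginning 1 day after implantation. Activity is % T/C, the median survival time of treated mice relative to controls.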

Mus musculus [2] = assay: In vivo antitumor activity against P-388 Leukemia cell line in female BDF1 mice after oral administered dose of 50 mg/kg; format: functional; method in brief: as §1
Mus musculus [3] = assay: In vivo antitumor activity against P-388 Leukemia cell line in female BDF1 mice after oral administered dose of 100 mg/kg; format: functional; method in brief: as §1
Mus musculus [4] = assay: In vivo antitumor activity against P-388 Leukemia cell line in female BDF1 mice after oral administered dose of 200 mg/kg; format: functional; method in brief: as §1
Mus musculus [5] = assay: In vivo antitumor activity against Meth A cell line in female […] mice after oral administered dose of 150 mg/kg; format: functional
Mus musculus [6] = assay: In vivo antitumor activity against MH 134 cell line in female […] mice after oral administered dose of 150 mg/kg; format: functional
Mus musculus [7] = assay: In vivo antitumor activity against Meth A cell line in female BALB/c mice after oral administered dose of 200 mg/kg; death
Mus musculus [8] = assay: In vivo antitumor activity against MH 134 cell line in female […] mice after oral administered dose of 25 mg/kg; format: functional
Mus musculus [9] = assay: In vivo antitumor activity against MH 134 cell line in female […] mice after oral administered dose of 200 mg/kg; format: functional
Mus musculus [10] = assay: In vivo antitumor activity against MH 134 cell line in female […] mice after oral administered dose of 50 mg/kg; format: functional
Mus musculus [11] = assay: In vivo antitumor activity against Meth A cell line in female BALB/c mice after oral administered dose of 50 mg/kg
Mus musculus [12] = assay: In vivo antitumor activity against Meth A cell line in female […] mice after oral administered dose of 200 mg/kg; format: functional

In the case of `O=C1OC(n2c(=O)c(F)cn(C3CCCO3)c2=O)c2ccccc21` (stereo not drawn), the T/C (Mus musculus [1]) was 104%, the T/C (Mus musculus [2]) was 109% and the T/C (Mus musculus [3]) was 115%. The T/C (Mus musculus [4]) was 111%.

In the case of `O=c1[nH]c(=O)n(C2CCCO2)cc1F` (stereo not drawn) [TEGAFUR], the T/C (Mus musculus [5]) was 23%, the T/C (Mus musculus [1]) was 115% and the T/C (Mus musculus [2]) was 104%. For the same molecule, the T/C (Mus musculus [6]) was 50%, the T/C (Mus musculus [7]) was “death” and the T/C (Mus musculus [8]) was 100%. For the same molecule, the T/C (Mus musculus [9]) was 32%, the T/C (Mus musculus [3]) was 136% and the T/C (Mus musculus [10]) was 64%. The T/C (Mus musculus [4]) was 106%.

Work on `O=C1OC(n2cc(F)c(=O)[nH]c2=O)c2ccccc21` (stereo not drawn) yielded a T/C (Mus musculus [5]) of 7%, a T/C (Mus musculus [1]) of 118% and a T/C (Mus musculus [2]) of 116%. The T/C (Mus musculus [6]) was 22%, the T/C (Mus musculus [7]) was “death” and the T/C (Mus musculus [8]) was 50%. For the same molecule, the T/C (Mus musculus [9]) was 8%, the T/C (Mus musculus [3]) was 129% and the T/C (Mus musculus [11]) was 26%. The T/C (Mus musculus [10]) was 34% and the T/C (Mus musculus [4]) was 124%.

`Cc1ccccc1C(=O)n1c(=O)c(F)cn(C2OC(=O)c3ccccc32)c1=O` (stereo not drawn) was tested, and the T/C (Mus musculus [1]) was 113%, the T/C (Mus musculus [2]) was 99% and the T/C (Mus musculus [3]) was 102%. It also gave a T/C (Mus musculus [4]) of 109%.

Molecule `CC(=O)n1cc(F)c(=O)n(C2OC(=O)c3ccccc32)c1=O` (stereo not drawn) has a T/C (Mus musculus [1]) of 106%, a T/C (Mus musculus [2]) of 97% and a T/C (Mus musculus [3]) of 104%. The T/C (Mus musculus [4]) was 111%.

In the case of `O=C1OC(n2c(=O)[nH]cc(F)c2=O)c2ccccc21` (stereo not drawn), the T/C (Mus musculus [5]) was 19%, the T/C (Mus musculus [1]) was 111% and the T/C (Mus musculus [2]) was 104%. The T/C (Mus musculus [6]) was 37%, the T/C (Mus musculus [8]) was 77% and the T/C (Mus musculus [12]) was 7% and 19%. The T/C (Mus musculus [9]) was 17%, the T/C (Mus musculus [3]) was 120% and the T/C (Mus musculus [11]) was 37%. For the same molecule, the T/C (Mus musculus [10]) was 45% and the T/C (Mus musculus [4]) was 102%.

For `O=C1OC(n2cc(F)c(=O)n(C3OC(=O)c4ccccc43)c2=O)c2ccccc21` (stereo not drawn), the T/C (Mus musculus [1]) was 97%, the T/C (Mus musculus [2]) was 104% and the T/C (Mus musculus [3]) was 102%. The T/C (Mus musculus [4]) was 102%.
